Measured values gathered from unrelated publications.
Lines come from different studies, so protocols differ.
Mode: inhibitor
CDK5 with p25: Cyclin-dependent kinase 5, with p25 (CDK5, Homo sapiens, UniProt Q00535)
CDK5 with p35: Cyclin-dependent kinase 5, with p35 (CDK5, Homo sapiens, UniProt Q00535)

| Compound | target | effect on | technique | cells | tested at | inhibition [%] |
| --- | --- | --- | --- | --- | --- | --- |
| CN1CC(Oc2cnc(C#N)cc2-c2ccn3nc(NC(=O)C4CC4)cc3c2)C1 | CDK5 with p25 | enzyme activity |  |  | 1 µM | 4 |
| Cc1ccc(Nc2nccc(N(C)c3ccc4c(C)n(C)nc4c3)n2)cc1S(N)(=O)=O | CDK5 with p25 | enzyme activity |  |  | 10 µM | 44 |
| CC[C@H](C)[C@H](NC(=O)[C@H](CCC(N)=O)NC(=O)[C@H](CC(C)C)NC(=O)[C@H](CCSC)NC(=O)[C@H](CCCCN)NC(=O)[C@H](CO)NC(=O)[C@H](CO)NC(=O)[C@H](CCSC)NC(=O)[C@H](CC(C)C)NC(=O)[C@H](CC(N)=O)NC(=O)[C@@H](NC(=O)[C@@H](NC(=O)[C@H](CO)NC(=O)[C@H](CC(C)C)NC(=O)[C@H](CS)NC(=O)[C@H](CCCNC(=N)N)NC(=O)[C@H](CC(=O)O)NC(=O)[C@H](Cc1c[nH]c2ccccc12)NC(=O)[C@H](Cc1ccccc1)NC(=O)[C@H](C)NC(=O)[C@H](CCC(=O)O)NC(=O)[C@@H](N)CCCCN)C(C)C)[C@@H](C)CC)C(=O)N[C@@H](CC(N)=O)C(=O)N[C@@H](C)C(=O)O | CDK5 with p25 | enzyme activity | radiometric |  | 10 µM | 13 |
| CN(C)C1CCN(CC#Cc2nn(C3CCCC3)c3nc(NCc4ccccc4)ncc23)C1 (centres unmarked) | CDK5 with p25 | enzyme activity | FRET |  | 0.1 µM | 1 |
| CNCc1ccc(-c2cc(-c3nc(-c4ccc(S(=O)(=O)C(C)C)cc4)cnc3N)on2)cc1 | CDK5 with p35 | enzyme activity |  |  | 0.4 µM | 0 |
| CCN1CCN(Cc2ccc(NC(=O)c3ccc(C)c(Oc4ccnc5[nH]ccc45)c3)cc2C(F)(F)F)CC1 | Cyclin-dependent kinase 5 (CDK5, Homo sapiens, UniProt Q00535) | target engagement in cells | chemoproteomics | Huh-7 | 1 µM | -88.8 |
| COc1cc(-c2cc(-c3ccc(N4CCNCC4)cc3)cnc2C)cc(OC)c1OC | CDK5 with p25 | enzyme activity |  |  | 1 µM | 3 |
| COc1cc2ncnc(Nc3ccc(Oc4ccccc4)c(C)c3C)c2cc1OC | CDK5 with p35 | enzyme activity |  |  | 1 µM | -1 |
